Among the data in article PMC11376197 (Chemical Science, 2024) are IC50 values, retold here.

What all share (assay): Cell viability assay
Experiment [1] concerns HCT116 (colon cancer cells). The experiment is classed as cell-based, human. Particulars: read-out: IC50 HCT116; 96 h of incubation. In outline:
(§1)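 Cell lines were exposed to test compounds for 96 h, with cisplatin as a reference. Complexes came from DMSO stocks and cisplatin from water stocks. Antiproliferative activity is expressed as IC50.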

In experiment [2] the test system is MRC-5 (non-cancerous lung fibroblasts). The experiment is classed as cell-based. Particulars: read-out: IC50 MRC-5; 96 h of incubation. The gist of the method: as §1
The subject of experiment [3] is A2780 (cisplatin-sensitive ovarian cancer cells). Type of experiment: cell-based, human. Particulars: read-out: IC50 A2780; 96 h of incubation. The gist of the method: as §1
Experiment [4] deals with OVCAR-3 (high-grade serous ovarian cancer cells). Type of experiment: cell-based, human. The conditions noted are these: read-out: IC50 OVCAR-3; 96 h of incubation. The gist of the method: as §1

`N.N.[Cl][Pt][Cl]` [Cisplatin]: the IC50 (as a rule, the midpoint of a concentration-inhibition curve) in experiment [1] amounted to 7900 ± 800 nM; in experiment [2] it was 2000 ± 1000 nM; in experiment [3], 600 ± 200 nM; in experiment [4], 3100 ± 200 nM.
